Laboratory results as given in ChEMBL document CHEMBL4376812 (J Med Chem, 2019).
pIC50: −log10 of the molar value.

How the values were obtained:
[1] = Permeability coefficient, Kp across basolateral to apical side in human Caco2 cells; format: ADME, cell-based; details: Caco-2, read-out: permeability
Summary of the method: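 Caco-2 monolayer permeability measured in both directions, apical-to-basal and basal-to-apical, reported as Pc in nm/s. An efflux ratio was calculated from the two directions.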

Cytochrome P450 1A2 = biological target: T1, Cytochrome P450 1A2 (Homo sapiens, UniProt P05177); assay: Inhibition of CYP1A2 (unknown origin); format: ADME
T1 sequence (P05177 whole entry): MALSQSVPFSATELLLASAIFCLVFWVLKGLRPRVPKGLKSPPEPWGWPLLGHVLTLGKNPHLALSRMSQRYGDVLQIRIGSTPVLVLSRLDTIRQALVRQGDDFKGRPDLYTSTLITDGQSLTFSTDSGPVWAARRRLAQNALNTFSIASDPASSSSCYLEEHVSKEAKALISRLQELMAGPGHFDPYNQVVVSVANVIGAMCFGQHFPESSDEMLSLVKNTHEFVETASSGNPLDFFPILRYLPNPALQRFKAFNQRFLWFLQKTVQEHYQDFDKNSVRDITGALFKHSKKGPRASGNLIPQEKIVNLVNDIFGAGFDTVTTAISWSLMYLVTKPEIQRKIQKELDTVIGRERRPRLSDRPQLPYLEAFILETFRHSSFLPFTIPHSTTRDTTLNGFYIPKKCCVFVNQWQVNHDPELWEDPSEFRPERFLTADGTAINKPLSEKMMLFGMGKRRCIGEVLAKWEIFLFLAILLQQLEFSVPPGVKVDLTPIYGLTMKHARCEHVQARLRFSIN
Summary of the method: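 Inhibition of CYP1A2, 2C9, 2C19, 2D6 and 3A4, read out as IC50. The highest concentration tested was 40 μM.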

[2] = Protein binding in human assessed as unbound fraction; format: ADME
[3] = Clearance in C57BL/6 mouse at 1 mg/kg, iv; format: ADME, organism-based; details: in vivo
Summary of the method: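 Mouse iv PK: 1 mg/kg given in 80% PEG 400/20% water. Clearance (mL min⁻¹ kg⁻¹) and MRT (h) were derived.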

[4] = MRT in dog at 2 mg/kg, iv; format: ADME, organism-based, Canis lupus familiaris; details: in vivo
Summary of the method: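 Dog and monkey iv PK: 2 mg/kg given by iv administration. Clearance (mL min⁻¹ kg⁻¹), Vss, T1/2 (h) and MRT (h) were derived.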

[5] = Time during which drug concentration exceed invitro IC50 for TYK2 in mouse whole blood assessed as decrease in IFNalpha-induced STAT1 phosphorylation in C57BL/6 mouse at 15 mg/kg, po via gavage bid for 9 days with first dose given prior to first IL23 challenge and twice a day thereafter; format: ADME, organism-based; details: in vivo, 216 h
Summary of the method: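 Drug levels were measured in the animals of the IL-23 acanthosis study, dosed orally twice daily. The duration was the time, in hours, that levels stayed at or above the in vitro mouse whole blood IC50 for IFNα-induced pSTAT1.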

- Papp B→A [1]: 74 ×10⁻⁶ cm/s
- pIC50 (Cytochrome P450 1A2): < 4.40
- fraction unbound [2]: 0.13
- clearance [3]: 13.2 mL/min/kg
- MRT [4]: 5.5 h
- T>IC50 [5]: 21 h
SMILES: [2H]C([2H])([2H])NC(=O)c1nnc(NC(=O)C2CC2)cc1Nc1cccc(-c2ncn(C)n2)c1OC [DEUCRAVACITINIB]
